Values after ≈ are worked out from the molar mass of the structure shown. Active and inactive are the calls of the source. No cut-off for these calls is given here.
Legend:
[1] = biological target: T1, Corticotropin-releasing factor receptor 1 (Homo sapiens, UniProt P34998); test: Antagonist activity at human CRF1 receptor expressed in HEK293 cells assessed as inhibition of CRF-induced intracellular cAMP production preincubated for 30 mins before CRF addition measured after 30 mins by enzyme immunoassay; type: functional, cell-based
T1 sequence (P34998 whole entry): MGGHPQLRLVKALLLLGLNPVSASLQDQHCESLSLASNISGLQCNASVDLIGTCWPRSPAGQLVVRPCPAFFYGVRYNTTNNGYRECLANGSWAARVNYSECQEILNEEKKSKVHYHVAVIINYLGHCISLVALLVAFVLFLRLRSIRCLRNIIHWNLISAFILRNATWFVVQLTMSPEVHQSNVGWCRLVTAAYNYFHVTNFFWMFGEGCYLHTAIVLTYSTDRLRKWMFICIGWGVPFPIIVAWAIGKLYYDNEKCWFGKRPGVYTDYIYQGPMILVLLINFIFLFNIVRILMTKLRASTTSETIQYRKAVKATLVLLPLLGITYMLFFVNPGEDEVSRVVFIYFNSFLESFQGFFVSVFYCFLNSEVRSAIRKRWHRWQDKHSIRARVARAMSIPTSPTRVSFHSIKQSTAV

[2] = Aqueous solubility of the compound in Dulbecco's phosphate-buffered saline at pH 7.4 by high-throughput HPLC method; type: physicochemical
Outline: (§1)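 A 10 mM DMSO stock of compound was diluted 1:100 into buffer in a filter plate and shaken 15 min at room temperature, then filtered. Filtrate analysed by reverse-phase HPLC-UV against an external DMSO standard. Buffers: pH 1.2 HCl/NaCl; pH 5 and 9 Britton–Robinson (acetate/phosphate/borate with KCl, NaOH-adjusted); pH 7.4 Dulbecco's PBS.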

[3] = biological target: T1, Corticotropin-releasing factor receptor 1; test: Displacement of [125I]-CRF from human CRF1 receptor expressed in HEK293 cells after 2 hrs by scintillation counting; type: cell-based
Outline: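 Scintillation proximity assay using HEK293/human CRF1 membranes (5 µg/well), WGA-coated SPA beads (1 mg/well) and 0.1 nM [125I] human/rat CRF. Buffer: PBS-type salts, 10 mM MgCl2, 2 mM EGTA, 1.5% BSA, protease inhibitors, pH 7.0. Incubated over 2 h at room temperature, then centrifuged and counted. Nonspecific binding defined with 0.4 µM sauvagine. IC50 from concentration-response curve of % total specific binding.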

[4] = Solubility of the compound in HCl/NaCl at pH 1.2 by high-throughput HPLC method; type: physicochemical; conditions: HCl/NaCl solution; outline: as §1
[5] = Solubility of the compound in Britton-Robinson buffer at pH 5 by high-throughput HPLC method; type: physicochemical; outline: as §1
[6] = Solubility of the compound in Britton-Robinson buffer at pH 9 by high-throughput HPLC method; type: physicochemical; outline: as §1
[7] = Dissociation constant, pKa of the compound; type: physicochemical
Mus musculus [8] = test: Anxiolytic activity in po dosed BALB/c mouse assessed as increase in time spent on illuminated box administered 60 mins before test measured for 5 mins by light-dark test; type: functional, organism-based
Outline: (§2)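 Male BALB/c mice, n = 10/group, dosed orally 1 h before test. Animals were habituated to 10 lx for at least 2 h (room at 150 lx) and placed in the dark compartment at start. Observed for 5 min, scoring time in the illuminated box and number of tunnel crossings. Mean ± S.E.M., Dunnett test versus vehicle.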

[9] = Cmax in Fischer 344 rat at 10 mg/kg, po; type: ADME, organism-based; design: dose 10 mg/kg, route oral; conditions: in vivo
Outline: (§3)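 Fasted F344 rats (n = 3 per dose, 189.4–205.9 g) received 3 mg/kg iv in 5% EtOH-0.02 mol/L HCl/5% glucose, or 10 mg/kg po in 5% DMSO/5% Cremophor EL/HCl/water. Blood sampled at 0.083 h (iv only), then 0.25–8 h. Brain taken 1 h after po dosing and homogenized. Samples protein-precipitated with imipramine internal standard and quantified by LC–MS/MS (ESI+). Mean ± SEM.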

Mus musculus [10] = test: Anxiolytic activity in po dosed BALB/c mouse assessed as increase in number of tunnel crossings administered 60 mins before test measured for 5 mins by light-dark test; type: functional, organism-based; outline: as §2
[11] = Half life in Fischer 344 rat at 3 mg/kg, iv; type: ADME, organism-based; design: dose 3 mg/kg, route intravenous; conditions: in vivo; outline: as §3
Rattus norvegicus [12] = test: Inhibition of CRF-induced ACTH release in Fischer 344 rat plasma at 30 mg/kg, po administered 60 mins before CRF challenge by RIA; type: functional, organism-based; design: dose 30 mg/kg
Outline: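 Male Fischer 344 rats (152–177 g) dosed orally 1 h before subcutaneous CRF at 10 µg/kg; controls got vehicle 5% DMSO/5% Cremophor/90% saline. Trunk blood taken 30 min after CRF into EDTA and spun. Plasma ACTH measured in duplicate by immunoradiometric kit against ACTH standard curve. n = 5–6 rats; mean ± S.E.M.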

[13] = Tmax in Fischer 344 rat at 10 mg/kg, po; type: ADME, organism-based; design: dose 10 mg/kg, route oral; conditions: in vivo; outline: as §3
[14] = Volume of distribution at steady state in Fischer 344 rat at 3 mg/kg, iv; type: ADME, organism-based; design: dose 3 mg/kg, route intravenous; conditions: in vivo, read-out: Vdss; outline: as §3
Rattus norvegicus [15] = test: AUC (infinity) in Fischer 344 rat at 3 mg/kg, iv; type: ADME, organism-based, Plasma; design: time infinity, dose 3 mg/kg, route intravenous; conditions: in vivo
Outline: (§4)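 Fasted F344 rats (n = 3 per dose, 189.4–205.9 g). iv: 3 mg kg−1 given as 3 mg mL−1 in 5% ethanol-0.02 mol L−1 HCl/5% glucose. p.o.: 10 mg kg−1 given as 2 mg mL−1 in 5% DMSO/5% Cremophor EL/equivalent HCl/H2O. Blood sampled at 0.083 h (iv only), then 0.25, 0.5, 1, 2, 4, 6 and 8 h. Plasma extracted with MeOH/MeCN containing imipramine internal standard and measured by positive-ESI LC–MS/MS. Results given as mean ± SEM.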

Rattus norvegicus [16] = test: AUC (infinity) in Fischer 344 rat at 10 mg/kg, po; type: ADME, organism-based, Plasma; design: time infinity, dose 10 mg/kg, route oral; conditions: in vivo; outline: as §4
[17] = Total blood clearance in Fischer 344 rat at 3 mg/kg, iv; type: ADME, organism-based; design: dose 3 mg/kg, route intravenous; conditions: whole blood; outline: as §3
[18] = Ratio of drug level in brain to plasma in Fischer 344 rat at 10 mg/kg, po after 1 hr; type: ADME, organism-based; design: dose 10 mg/kg, route oral; conditions: brain and plasma, read-out: BPR; outline: as §3
[19] = Oral bioavailability in Fischer 344 rat at 10 mg/kg; type: ADME, organism-based; conditions: in vivo; outline: as §3
Mus musculus [20] = test: Anxiolytic activity in po dosed BALB/c mouse assessed as increase in number of tunnel crossings at 30 mg/kg, po administered 60 mins before test measured for 5 mins by light-dark test; type: functional, organism-based; design: dose 30 mg/kg; outline: as §2
Mus musculus [21] = test: Anxiolytic activity in BALB/c mouse assessed as increase in time spent on illuminated box at 30 mg/kg, po administered 60 mins before test measured for 5 mins by light-dark test; type: functional, organism-based; design: dose 30 mg/kg; outline: as §2

SMILES | IC50 [1] | solubility [2] | IC50 [3] | other results
CCN(CCOC)c1ccc(OC)c2nc(-c3c(OC)cc(COC)cc3OC)c(C)cc12 |  | 89.4 µM (≈ 40.6 µg/mL) | 392 nM | 
CCc1cc2c(N(CC)CC)ccc(OC)c2nc1-c1c(OC)cc(COC)cc1OC | 32 nM | 12.1 µM (≈ 5.31 µg/mL) | 108 nM | 
CCN(CC)c1ccc(OC)c2nc(-c3c(OC)cc(COC)cc3OC)ccc12 | 332 nM | 38.2 µM (≈ 15.7 µg/mL) | 202 nM | 
CCN(CC)c1ccc(OC)c2nc(-c3c(OC)cc(C#N)cc3OC)c(C)cc12 | 63 nM | 11 µM (≈ 4.46 µg/mL) | 132 nM | 
CCN(CC)c1ccc(C)c2nc(-c3c(OC)cc(COC)cc3OC)c(C)cc12 |  | 1.7 µM (≈ 0.695 µg/mL) |  | solubility [4]: > 100 µM; solubility [5]: 22 µM (≈ 8.99 µg/mL); solubility [6]: 2 µM (≈ 0.817 µg/mL); pKa [7]: 5.86
CCN(CC)c1ccc(COC)c2nc(-c3c(OC)cc(COC)cc3OC)c(C)cc12 |  | 2.9 µM (≈ 1.27 µg/mL) | > 1000 nM | 
CCN(CC)c1ccc(C(F)F)c2nc(-c3c(OC)cc(COC)cc3OC)c(C)cc12 |  | < 0.2 µM | 414 nM | 
CCN(CC)c1ccc(C)c2nc(-c3c(OC)cc(COC)cc3OC)ccc12 |  | < 0.2 µM |  | 
CCN(CC)c1ccc(Cl)c2nc(-c3c(OC)cc(COC)cc3OC)c(C)cc12 | 28 nM | < 0.2 µM | 62 nM | 
CCN(CC)c1ccc(C)c2nc(-c3c(OC)cc(COC)cc3OC)c(Cl)cc12 |  | < 0.2 µM |  | 
CCN(CC)c1ccc(OC)c2nc(-c3c(OC)cc(COC)cc3OC)c(C)cc12 | 91 nM | 74 µM (≈ 31.4 µg/mL) | 110 nM | solubility [4]: > 100 µM; Activity (Mus musculus [8]): Dose-dependent effect; solubility [5]: 98.2 µM (≈ 41.7 µg/mL); Cmax [9]: 305 ng/mL; Activity (Mus musculus [10]): Dose-dependent effect; solubility [6]: 71 µM (≈ 30.1 µg/mL); pKa [7]: 6.01; half-life [11]: 1.73 h; Activity (Rattus norvegicus [12]): Active; Tmax [13]: 0.5 h; Vd [14]: 2.15 L/kg; AUC (Rattus norvegicus [15]): 1.542 µg/mL/h; AUC (Rattus norvegicus [16]): 0.845 µg/mL/h; clearance [17]: 44 mL/min/kg; Kp at 1 h [18]: 0.61; bioavailability [19]: 16.4%
CCN(CC)c1ccc(C)c2nc(-c3c(OC)cc(COC)cc3OC)c(F)cc12 |  | < 0.2 µM |  | 
CCN(CC)c1ccc(OC)c2nc(-c3c(OC)cc(C)cc3OC)c(C)cc12 | 43 nM | 17.3 µM (≈ 6.83 µg/mL) | 99 nM | 
CCN(CC)c1ccc(F)c2nc(-c3c(OC)cc(COC)cc3OC)c(C)cc12 | 67 nM | 10.5 µM (≈ 4.33 µg/mL) | 226 nM | 
CCN(CCOC)c1ccc(C)c2nc(-c3c(OC)cc(COC)cc3OC)c(C)cc12 |  | 7.2 µM (≈ 3.16 µg/mL) |  | 

Second part, led by results:

IC50 [1] | solubility [2] | IC50 [3] | SMILES | other results
99 nM | < 0.2 µM | 105 nM | CCCN(CCC)c1ccc(OC)c2nc(-c3c(OC)cc(COC)cc3OC)c(C)cc12 | 
57 nM | 1.9 µM (≈ 0.845 µg/mL) | 144 nM | CCN(CC)c1ccc(OC)c2nc(-c3c(OC)cc(COC)cc3OC)c(Cl)cc12 | 
 | 2 µM (≈ 0.873 µg/mL) |  | CCCN(CCC)c1ccc(C)c2nc(-c3c(OC)cc(COC)cc3OC)c(C)cc12 | 
22 nM | 3.7 µM (≈ 1.59 µg/mL) | 67 nM | CCN(CC)c1ccc(OC)c2nc(-c3c(Cl)cc(COC)cc3OC)c(C)cc12 | Activity (Mus musculus [8]): Dose-dependent effect; Activity (Mus musculus [10]): Dose-dependent effect; Activity (Mus musculus [20]): Active; Activity (Mus musculus [21]): Active
36 nM | 3.2 µM (≈ 1.34 µg/mL) | 102 nM | CCN(CC)c1ccc(C#N)c2nc(-c3c(OC)cc(COC)cc3OC)c(C)cc12 | solubility [4]: > 100 µM; solubility [5]: 2.1 µM (≈ 0.881 µg/mL); solubility [6]: 4.2 µM (≈ 1.76 µg/mL); pKa [7]: < 3
75 nM | 4.6 µM (≈ 1.97 µg/mL) | 118 nM | CCN(CC)c1ccc(OC)c2nc(-c3c(OC)cc(COC)cc3OC)c(F)cc12 | 
259 nM | < 0.2 µM | 288 nM | CCN(CC)c1ccc(C(F)(F)F)c2nc(-c3c(OC)cc(COC)cc3OC)c(C)cc12 | 
65 nM | 8.7 µM (≈ 4.2 µg/mL) | 156 nM | COCCN(CC(C)C)c1ccc(OC)c2nc(-c3c(OC)cc(COC)cc3OC)c(C)cc12 | 

Reference: ChEMBL document CHEMBL2157982, “Synthesis and structure-activity relationships of 8-substituted-2-aryl-5-alkylaminoquinolines: Potent, orally active corticotropin-releasing factor-1 receptor antagonists” (Bioorg Med Chem, 2012)
